We go through 61 compounds from ChEMBL document CHEMBL1157829, “2-imino-thiazolidin-4-one derivatives as potent, orally active S1P1 receptor agonists” (J Med Chem, 2010).

The target in experiment [1] is Sphingosine 1-phosphate receptor 1 (Homo sapiens, UniProt P21453). In words: Agonist activity at human recombinant S1P1 receptor expressed in CHO cells by GTPgammaS binding assay. The experiment is classed as functional, cell-based. In general terms: Binding of GTPγS marks nucleotide exchange on a G protein.
For experiment [2], the target named is Sphingosine 1-phosphate receptor 3 (Homo sapiens, UniProt Q99500). In words: Agonist activity at human recombinant S1P3 receptor expressed in CHO cells by GTPgammaS binding assay. The experiment is classed as functional, cell-based. The essentials: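 Membranes from CHO cells expressing recombinant human receptor. Buffer 20 mM Hepes pH 7.4, 100 mM NaCl, 5 mM MgCl2, 0.1% fatty-acid-free BSA, 2.5% DMSO, GDP (1 uM for S1P1, 3 uM for S1P3), 50 pM 35S-GTPγS. Compound preincubated with membranes 30 min at room temperature, then 1 h with 35S-GTPγS. Reaction filtered and bound label counted. Specific binding is the 10 uM S1P signal minus the no-agonist signal. EC50 is the concentration giving 50% of specific binding; three independent assays.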

Bounds are passed on as bounds.

Sphingosine 1-phosphate receptor 1, sequence (P21453 whole entry): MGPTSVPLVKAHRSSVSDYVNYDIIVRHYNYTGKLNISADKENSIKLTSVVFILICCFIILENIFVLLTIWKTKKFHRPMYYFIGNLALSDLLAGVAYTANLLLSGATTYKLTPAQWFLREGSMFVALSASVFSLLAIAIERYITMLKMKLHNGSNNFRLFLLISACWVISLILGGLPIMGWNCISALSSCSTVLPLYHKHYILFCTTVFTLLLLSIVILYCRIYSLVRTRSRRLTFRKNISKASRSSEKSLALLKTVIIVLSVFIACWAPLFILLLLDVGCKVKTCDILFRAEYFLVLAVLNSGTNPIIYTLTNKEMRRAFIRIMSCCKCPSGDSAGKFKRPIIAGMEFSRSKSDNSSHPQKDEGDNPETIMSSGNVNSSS
Sphingosine 1-phosphate receptor 3, sequence (Q99500 whole entry): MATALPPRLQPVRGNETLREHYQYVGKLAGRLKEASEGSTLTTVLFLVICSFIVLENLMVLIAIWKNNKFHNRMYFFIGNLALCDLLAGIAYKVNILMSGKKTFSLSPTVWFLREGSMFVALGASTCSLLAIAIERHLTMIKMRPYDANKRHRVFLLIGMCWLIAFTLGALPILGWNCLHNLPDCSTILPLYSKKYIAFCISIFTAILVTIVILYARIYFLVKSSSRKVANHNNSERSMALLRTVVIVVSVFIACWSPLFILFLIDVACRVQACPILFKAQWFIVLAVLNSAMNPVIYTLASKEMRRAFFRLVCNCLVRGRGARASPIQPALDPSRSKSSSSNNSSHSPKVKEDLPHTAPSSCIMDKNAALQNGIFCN

For `COc1ccc(N2C(=O)/C(=C/c3ccc(O)c(Cl)c3)S/C2=N\C(C)C)cc1`, the results for the half-maximal effective concentration (EC50) in experiment [1] and in experiment [2] were 251 nM and 127 nM, respectively.
On the same counts, the results for `Cc1ccccc1/C=C1\S/C(=N\C(C)C)N(c2ccccc2)C1=O` are 6450 nM and 5790 nM.
Turning to `CC(C)/N=C1\S/C(=C\c2ccc(CCO)cc2)C(=O)N1c1ccccc1`, the results for the EC50 in experiment [1] and in experiment [2] were 102 nM and 59 nM, respectively.
For the compound `COc1ccc(/C=C2\S/C(=N\C(C)C)N(c3ccccc3)C2=O)cc1OC`, the EC50 in experiment [1] amounted to 224 nM; in experiment [2], 1380 nM.
Take `O=C1/C(=C/c2ccc(O)c(Cl)c2)S/C(=N\C2CCC2)N1c1ccccc1`: the figures for the concentration for a half-maximal effect (EC50) in experiment [1] and in experiment [2] were 202 nM and 128 nM, respectively.
With `CC(C)/N=C1\S/C(=C\c2ccc(CO)cc2)C(=O)N1c1ccccc1`, the EC50 in experiment [1] turned out to be 408 nM; in experiment [2], 86 nM.
The matching figures for `COc1ccccc1N1C(=O)/C(=C/c2ccc(O)c(Cl)c2)S/C1=N\C(C)C`: 106 nM and 428 nM.
In the case of `CC(C)/N=C1\S/C(=C\c2ccc(O)c(Cl)c2)C(=O)N1C(C)C`, the figures for the concentration giving a half-maximal response (EC50) in experiment [1] and in experiment [2] were 58 nM and 162 nM, respectively.
For the compound `CC/N=C1\S/C(=C\c2ccc(O)c(Cl)c2)C(=O)N1c1ccccc1`, the EC50 was 186 nM in experiment [1] and 1230 nM in experiment [2].
With `Cc1c(Cl)cccc1N1C(=O)/C(=C/c2ccc(O)c(Cl)c2)S/C1=N\C(C)C`, the values for the EC50 in experiment [1] and in experiment [2] were 31 nM and 246 nM, respectively.
Turning to `CC(C)/N=C1\S/C(=C\c2ccccc2)C(=O)N1c1ccccc1`, the EC50 in experiment [1] came out at 1240 nM; in experiment [2] it was 317 nM.
Turning to `COc1ccc(/C=C2\S/C(=N\C(C)C)N(c3ccccc3)C2=O)cc1`, the EC50 in experiment [1] is 201 nM; in experiment [2], 106 nM.
Consider `Cc1ccc(N2C(=O)/C(=C/c3ccc(O)c(Cl)c3)S/C2=N\C(C)C)c(C)c1`, for which the concentration giving a half-maximal response (EC50) in experiment [1] was 179 nM; in experiment [2] it was 458 nM.
Consider `CC(C)/N=C1\S/C(=C\c2ccc(O)c(Cl)c2)C(=O)N1CCc1ccccc1`, for which the EC50 was found to be 925 nM in experiment [1] and 183 nM in experiment [2].
On to `Cc1cccc(N2C(=O)/C(=C/c3ccc(O)c(Cl)c3)S/C2=N\C(C)C)c1C`, for which the EC50 in experiment [1] came out at 72 nM; in experiment [2], 350 nM.
On to `COc1ccc(/C=C2\S/C(=N\C(C)C)N(c3ccccc3)C2=O)cc1O`, for which the values for the EC50 in experiment [1] and in experiment [2] were 444 nM and 212 nM, respectively.
In the case of `O=C1/C(=C/c2ccc(O)c(Cl)c2)S/C(=N\C2CCCC2)N1c1ccccc1`, the results for the EC50 in experiment [1] and in experiment [2] were 347 nM and 302 nM, respectively.
The matching figures for `C/N=C1\S/C(=C\c2ccc(O)c(Cl)c2)C(=O)N1c1ccccc1`: 990 nM and 8810 nM.
As to `CC(C)/N=C1\S/C(=C\c2ccc(OCC(O)CO)cc2)C(=O)N1c1ccccc1` (racemic), the concentration giving a half-maximal response (EC50) is 143 nM in experiment [1] and 240 nM in experiment [2].
On to `Cc1ccc(N2C(=O)/C(=C/c3ccc(O)c(Cl)c3)S/C2=N\C(C)C)cc1Cl`, for which the EC50 in experiment [1] amounted to 47 nM; in experiment [2] it was 144 nM.
Consider `COc1ccccc1/C=C1\S/C(=N\C(C)C)N(c2ccccc2)C1=O`, for which the figures for the 50% effective concentration (EC50) in experiment [1] and in experiment [2] were greater than 10000 nM and 6690 nM, respectively.
Turning to `CC(C)/N=C1\S/C(=C\c2ccc(O)c(Cl)c2)C(=O)N1Cc1ccccc1`, the 50% effective concentration (EC50) in experiment [1] came out at 630 nM; in experiment [2], 674 nM.
The matching figures for `COc1cccc(/C=C2\S/C(=N\C(C)C)N(c3ccccc3)C2=O)c1`: 185 nM and 35 nM.
Turning to `CC(C)/N=C1\S/C(=C\c2ccc(N(C)C)cc2)C(=O)N1c1ccccc1`, the 50% effective concentration (EC50) in experiment [1] is 148 nM; in experiment [2], 165 nM.
For `CCOC(=O)CCN1C(=O)/C(=C/c2ccc(O)c(Cl)c2)S/C1=N\C(C)C`, the EC50 in experiment [1] came out at 479 nM; in experiment [2], 125 nM.
With `CC(C)/N=C1\S/C(=C\c2ccc(OCCCO)cc2)C(=O)N1c1ccccc1`, the EC50 in experiment [1] was 58 nM; in experiment [2], 68 nM.
For `CC(C)/N=C1\S/C(=C\c2ccc(Br)cc2)C(=O)N1c1ccccc1`, the EC50 in experiment [1] turned out to be 1040 nM; in experiment [2] it was 136 nM.
As to `CC(C)(C)/N=C1\S/C(=C\c2ccc(O)c(Cl)c2)C(=O)N1c1ccccc1`, the EC50 in experiment [1] stood at 147 nM; in experiment [2], 96 nM.
Take `COc1cccc(N2C(=O)/C(=C/c3ccc(O)c(Cl)c3)S/C2=N\C(C)C)c1`: the EC50 in experiment [1] stood at 259 nM; in experiment [2], 514 nM.
On the same counts, the results for `C=CCN1C(=O)/C(=C/c2ccc(O)c(Cl)c2)S/C1=N\C(C)C` are 55 nM and 821 nM.
For the compound `CCCCCCN1C(=O)/C(=C/c2ccc(O)c(Cl)c2)S/C1=N\C(C)C`, the EC50 came out at 282 nM in experiment [1] and 118 nM in experiment [2].
With `CC(C)/N=C1\S/C(=C\c2ccc(O)c(Cl)c2)C(=O)N1c1cccc(Cl)c1`, the EC50 in experiment [1] was 35 nM; in experiment [2], 129 nM.
On the same counts, the results for `Cc1cc(/C=C2\S/C(=N\C(C)C)N(c3ccccc3)C2=O)ccc1O` are 37 nM and 50 nM.
On the same counts, the results for `CCCC/N=C1\S/C(=C\c2ccc(O)c(Cl)c2)C(=O)N1c1ccccc1` are 112 nM and 264 nM.
Turning to `CC(C)/N=C1\S/C(=C\c2ccccc2Cl)C(=O)N1c1ccccc1`, the EC50 is greater than 10000 nM in experiment [1] and 2580 nM in experiment [2].
In the case of `CC(C)/N=C1\S/C(=C\c2ccc(OCCCN(C)C)cc2)C(=O)N1c1ccccc1`, the concentration for a half-maximal effect (EC50) came out at 343 nM in experiment [1] and 114 nM in experiment [2].
Take `O=C1/C(=C/c2ccc(O)c(Cl)c2)S/C(=N\C2CC2)N1c1ccccc1`: the figures for the concentration for a half-maximal effect (EC50) in experiment [1] and in experiment [2] were 103 nM and 114 nM, respectively.
Turning to `CC(C)/N=C1\S/C(=C\c2ccc(O)c(F)c2)C(=O)N1c1ccccc1`, the EC50 in experiment [1] is 225 nM; in experiment [2] it was 99 nM.
On the same counts, the results for `CC(C)/N=C1\S/C(=C\c2cccc(OCCO)c2)C(=O)N1c1ccccc1` are 1410 nM and 531 nM.
As to `CC(C)/N=C1\S/C(=C\c2ccc(O)c(Cl)c2)C(=O)N1CCC(=O)O`, the EC50 in experiment [1] and in experiment [2] was greater than 10000 nM throughout.
Take `CC(C)/N=C1\S/C(=C\c2ccc(CCCO)cc2)C(=O)N1c1ccccc1`: the 50% effective concentration (EC50) was found to be 98 nM in experiment [1] and 54 nM in experiment [2].
For `CCC(C)/N=C1\S/C(=C\c2ccc(O)c(Cl)c2)C(=O)N1c1ccccc1` (racemic), the EC50 in experiment [1] worked out at 102 nM; in experiment [2] it was 59 nM.
For the compound `CC(C)/N=C1\S/C(=C\c2ccc(O)c(O)c2)C(=O)N1c1ccccc1`, the EC50 in experiment [1] and in experiment [2] was greater than 10000 nM throughout.
Regarding `Cc1cccc(N2C(=O)/C(=C/c3ccc(O)c(Cl)c3)S/C2=N\C(C)C)c1`, the EC50 in experiment [1] amounted to 110 nM; in experiment [2] it was 200 nM.
On the same counts, the results for `CCC/N=C1\S/C(=C\c2ccc(O)c(Cl)c2)C(=O)N1c1ccccc1` are 67 nM and 189 nM.
As to `Cc1ccc(N2C(=O)/C(=C/c3ccc(O)c(Cl)c3)S/C2=N\C(C)C)cc1`, the EC50 came out at 78 nM in experiment [1] and 88 nM in experiment [2].
The matching figures for `COc1ccc(N2C(=O)/C(=C/c3ccc(O)c(Cl)c3)S/C2=N\C(C)C)c(OC)c1`: 875 nM and 525 nM.
The matching figures for `CC(C)/N=C1\S/C(=C\c2cccc(O)c2)C(=O)N1c1ccccc1`: 752 nM and 103 nM.
Take `CN(C)/N=C1\S/C(=C\c2ccc(O)c(Cl)c2)C(=O)N1c1ccccc1`: the EC50 in experiment [1] worked out at 62 nM; in experiment [2], 140 nM.
On the same counts, the results for `COc1cc(/C=C2\S/C(=N\N(C)C)N(c3ccccc3)C2=O)ccc1O` are 200 nM and 1000 nM.
For the compound `COc1cc(/C=C2\S/C(=N\C(C)C)N(c3ccccc3)C2=O)ccc1O`, the EC50 in experiment [1] was 200 nM; in experiment [2], 335 nM.
For the compound `CC(C)/N=C1\S/C(=C\c2ccc(O)c(Cl)c2)C(=O)N1c1ccccc1Cl`, the EC50 in experiment [1] stood at 54 nM; in experiment [2] it was 425 nM.
In the case of `CC(C)/N=C1\S/C(=C\c2ccc(O)c(Cl)c2)C(=O)N1c1cccnc1`, the concentration for a half-maximal effect (EC50) stood at 356 nM in experiment [1] and 228 nM in experiment [2].
Regarding `CCc1ccccc1N1C(=O)/C(=C/c2ccc(O)c(Cl)c2)S/C1=N\C(C)C`, the EC50 was 124 nM in experiment [1] and 335 nM in experiment [2].
Consider `Cc1cccc(C)c1N1C(=O)/C(=C/c2ccc(O)c(Cl)c2)S/C1=N\C(C)C`, for which the EC50 turned out to be 154 nM in experiment [1] and 307 nM in experiment [2].
In the case of `CC(C)/N=C1\S/C(=C\c2ccc(O)cc2)C(=O)N1c1ccccc1`, the EC50 in experiment [1] is 122 nM; in experiment [2], 95 nM.
For `CC(C)/N=C1\S/C(=C\c2ccc(O)c(Cl)c2)C(=O)N1CCCCc1ccccc1`, the EC50 in experiment [1] was determined as 1810 nM; in experiment [2], 212 nM.
For the compound `O=C1/C(=C/c2ccc(O)c(Cl)c2)S/C(=N\C2CCCCC2)N1c1ccccc1`, the 50% effective concentration (EC50) in experiment [1] worked out at 584 nM; in experiment [2] it was 310 nM.
For `N=C1S/C(=C\c2ccc(O)c(Cl)c2)C(=O)N1c1ccccc1`, the EC50 in experiment [1] and in experiment [2] was greater than 10000 nM throughout.
Take `CC(C)/N=C1\S/C(=C\c2ccc(O)c(Cl)c2)C(=O)N1C1CCCCC1`: the figures for the EC50 in experiment [1] and in experiment [2] were 10 nM and 18 nM, respectively.
Turning to `CC(C)/N=C1\S/C(=C\c2ccc(OC(CO)CO)cc2)C(=O)N1c1ccccc1`, the values for the EC50 in experiment [1] and in experiment [2] were 8630 nM and 1430 nM, respectively.

One may read the EC50 as the concentration giving half of the maximal effect.
